Only some compounds are listed: those with a hit (about 5.6% of all), similar ones and a draw of the others.
GRIN3A LBD mod = modulates the human NR3A ligand-binding domain; NR3A LBD differential scanning fluorimetry, Tm shift; 0% = protein alone, 100% = glycine-bound protein; Tm shift relative to glycine control, % at 25 µM; 340,000 compounds, 2.5% hits; AID 1259313;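 active means melting temperature shift of at least 10% of the positive control shift, at one fixed dose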
aDG glyco act = increases alpha dystroglycan glycosylation | Pro5-aDG cells, alpha-DG glycosylation AlphaScreen (IIH6); 0% Pro5, 100% B10-LARGE cell signal | activation, % at 10 µM | 360,000 compounds, 0.22% hits | AID 624168;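 active means activation of at least 8% versus controls, or a plate z-score of at least 8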;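 further: Pro5 are CHO cells carrying HIG-tagged alpha-DG that lacks glycosylation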
UPR XBP1 act = adaptive UPR (XBP1) activation; CHO-XBP1 luciferase reporter, IRE1-XBP1 UPR activation, luminescence; percent of tunicamycin response, DMSO as zero; activation, % at 20 µM; 330,000 compounds, 0.33% hits;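 active means versus positive control, 20 µM dose yields 30% or more activation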;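 further: 100% = tunicamycin at 10 µg/mL and 0% = DMSO only wells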
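Material: CHO cell line with stable XBP1 luciferase reporter; buffer or medium: F12 medium containing 10% fetal bovine serum; compound: single point, 20 µM final compound, 1% DMSO; incubation: 6 h treatment, 37 °C; measured by: glow luminescence from Steady-Glo reagent; evaluation: activation, % of tunicamycin; control set: tunicamycin high, DMSO low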
MPTP inh = inhibitors of mitochondrial permeability transition pore. isolated mouse mitochondria, Ca2+ swelling absorbance, 30 min. AID 602449. 360,000 compounds, 1.4% hits. inhibition, % at 10 µM;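 active means inhibition of 50% or more, scaled per plate between neutral and stimulator controls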;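 further: 0% = DMSO wells given calcium and 100% = 1 mM EGTA wells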
CHOP UPR activ = activators of apoptotic arm of unfolded protein response (CHOP) | CHO-CHOP luciferase reporter, UPR activation, luminescence; percent of tunicamycin response over DMSO baseline | activation, % at 10 µM | 330,000 compounds, 0.34% hits | AID 449763;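 active means at 10 µM dose, activation of 40% or more, normalized to positive control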;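 further: 100% = tunicamycin at 10 µg/mL and 0% = DMSO alone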
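System: CHO-CHOP luciferase reporter cell line; amount: 500 cells/well; buffer or medium: F12 medium containing 10% fetal bovine serum; incubation: 6 h compound exposure at 37 °C after overnight seeding; measured by: luciferase luminescence after 10 min with Steady-Glo reagent; evaluation: % reporter activation, DMSO baseline versus tunicamycin full activation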
CHOP inhibitor = CHOP inhibition in unfolded protein response; 220,000 compounds, 3.8% hits; inhibition, % at 10 µM; CHO-K1 CHOP-promoter luciferase, tunicamycin-induced, 15-18 h;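 active means compounds that reduced the stress-induced luciferase reporter signal by more than about 70% of percent inhibition, limit read from the data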;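 further: 0% = tunicamycin plus vehicle and 100% = wells without tunicamycin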
Active calls of the source: *; nt = no result shown.

SMILES | GRIN3A LBD mod | aDG glyco act | UPR XBP1 act | MPTP inh | CHOP UPR activ | CHOP inhibitor
CCOC(=O)/C(=C/Nc1ccc(F)cc1)[N+](=O)[O-] | -1 | 0 | -3 | 0 | 0 | -2
CCCNC(=O)C1(C)CCCN(Cc2csc3ccccc23)C1 (centres undefined) | nt | 0 | nt | 0 | nt | nt
Cc1ccc(C(=O)c2ccc(C(F)(F)F)cc2)cc1 | nt | nt | 6 | nt | -1 | 93*
COC(=O)c1ccccc1NC(=O)c1cc(OC)cc(OC)c1 | 1 | 0 | 1 | 0 | 1 | 82*
Cn1c(=O)c2[nH]c(SCCN3CCCCC3)nc2n(C)c1=S | 15* | 0 | nt | -1 | nt | nt
Nc1c(C(=O)NC2CCCC2)c2nc3ccccc3nc2n1/N=C/c1ccco1 | -7 | 0 | 7 | 3 | 5 | 21
Cc1nn(-c2ccccc2)cc1/C=N/NC(N)=S | -5 | 0 | 0 | 0 | 1 | 12
CC(=O)Nc1cc2c(cc1NC(=O)Cn1nnc(-c3ccc(C)o3)n1)OCCO2 | -1 | 0 | -3 | 0 | 2 | 21
CC1(Cc2cc(Cl)ccc2C(F)(F)F)C(=O)Nc2cc(C(F)(F)F)ccc21 (centres undefined) | nt | 0 | nt | 4 | nt | nt
C[C@@H]1CN([C@H](C)CO)C(=O)CCCn2nncc2CO[C@H]1CN(C)Cc1ccccc1C(F)(F)F | nt | 0 | nt | -1 | nt | nt
CC(=O)Nc1cccc(-c2csc(Nc3cc(C)ccn3)n2)c1 | 10* | 0 | 3 | 2 | 1 | 25
COc1cc(OC)c(/C=N/n2c(C)nnc2C)c(OC)c1 | -8 | 0 | -3 | 1 | -1 | -13
O=C(CCC1CCCCC1)NCCS(=O)(=O)N1CCN(c2ccc(F)cc2)CC1 | 14* | 0 | 1 | 0 | 0 | nt
O=C(N/N=C\c1ccc(-c2ccc([N+](=O)[O-])cc2)o1)c1ccc2c(c1)OCO2 | 31* | 0 | -2 | 3 | 2 | 12
COc1ccc(C(=O)N/C(N)=N/c2nc3ccccc3o2)cc1 | 0 | 0 | 4 | 3 | 7 | 58
O=S(=O)(c1ccc(Cl)cc1)N1CCN(Cc2c[nH]c3ccccc23)CC1 | -6 | 0 | 1 | -3 | -1 | 71*
Cc1ccc(SCC(=O)NC(=O)NCCC(C)C)c(C)c1 | 4 | 0 | -1 | 0 | -1 | 81*
CC(C)NC(=O)CSc1nc2ccccc2n1-c1ccccc1 | -2 | 0 | -2 | 0 | -3 | 13
CC(CCN1CCN(c2ccccc2)CC1)c1ccccc1 (centres undefined) | 3 | 0 | -1 | 0 | -1 | nt
COC(=O)CSc1nnc(C)c(=O)[nH]1 | 0 | 0 | -1 | -5 | -2 | 10
CC1(C)CC(=O)C2=C(C1)NC(SCC(=O)Nc1ccccc1)=C(C#N)C21CCCCC1 | 12* | 0 | -5 | 5 | 4 | 35
Cc1ccc(Nc2ccc(NCc3ccccc3)nn2)cc1C | -7 | 0 | 0 | 5 | 4 | 34
COc1ccc2[nH]cc(CCn3ccc(O)c(C/C=C/c4ccccc4)c3=O)c2c1 | 13* | 0 | -2 | 1 | 1 | 20
CC(Oc1ccc(Cl)cc1Cl)C(=O)NCCC1=CCCCC1 (centres undefined) | -5 | 0 | 0 | 6 | 0 | 90*
Cc1cc(C)c(C)c(OCCN2CCOCC2)c1 | 0 | 0 | -2 | -1 | 9 | nt
C/C(CC(=O)Nc1cc(C)ccn1)=N\NC(=O)c1cccc(C)c1O | -2 | 0 | 4 | -3 | 2 | nt
CC1CCCCC12NC(=O)N(CC(=O)N1CCN(S(=O)(=O)Cc3ccccc3)CC1)C2=O (centres undefined) | -2 | 0 | -4 | -1 | 1 | nt
CCCCCCCCCCCCCCCCCCNC(=O)OCC(COP(=O)([O-])OCC[n+]1ccsc1)OC (centres undefined) | nt | nt | nt | nt | nt | -13
